{"source": "paper PMC4764081", "about": "(Science (New York, N.Y.), 2015)", "key": {"[1]": {"test_system": "RPE1 human retinal pigment epithelial cells", "assay": "RPE1 passaging assay and flow cytometry", "type": "cell-based", "in_short": "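RPE1 cells passaged with inhibitor added on day 0 and washed out on day 8; proliferation followed over serial passages. Data are means ± SD, N = 2.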"}, "p53": {"test_system": "p53", "assay": "Western blot of p53 in RPE1 cells", "type": "cell-based, human", "settings": "RPE1, without genotoxic stress"}, "centrosomes [2]": {"test_system": "centrosomes", "assay": "centrosome amplification in cells", "type": "cell-based", "settings": "fig. S1"}, "[3]": {"biological_target": "T1, Polo-like kinase 4 (Plk4) (Homo sapiens, UniProt O00444)", "T1 sequence (O00444 1-970)": "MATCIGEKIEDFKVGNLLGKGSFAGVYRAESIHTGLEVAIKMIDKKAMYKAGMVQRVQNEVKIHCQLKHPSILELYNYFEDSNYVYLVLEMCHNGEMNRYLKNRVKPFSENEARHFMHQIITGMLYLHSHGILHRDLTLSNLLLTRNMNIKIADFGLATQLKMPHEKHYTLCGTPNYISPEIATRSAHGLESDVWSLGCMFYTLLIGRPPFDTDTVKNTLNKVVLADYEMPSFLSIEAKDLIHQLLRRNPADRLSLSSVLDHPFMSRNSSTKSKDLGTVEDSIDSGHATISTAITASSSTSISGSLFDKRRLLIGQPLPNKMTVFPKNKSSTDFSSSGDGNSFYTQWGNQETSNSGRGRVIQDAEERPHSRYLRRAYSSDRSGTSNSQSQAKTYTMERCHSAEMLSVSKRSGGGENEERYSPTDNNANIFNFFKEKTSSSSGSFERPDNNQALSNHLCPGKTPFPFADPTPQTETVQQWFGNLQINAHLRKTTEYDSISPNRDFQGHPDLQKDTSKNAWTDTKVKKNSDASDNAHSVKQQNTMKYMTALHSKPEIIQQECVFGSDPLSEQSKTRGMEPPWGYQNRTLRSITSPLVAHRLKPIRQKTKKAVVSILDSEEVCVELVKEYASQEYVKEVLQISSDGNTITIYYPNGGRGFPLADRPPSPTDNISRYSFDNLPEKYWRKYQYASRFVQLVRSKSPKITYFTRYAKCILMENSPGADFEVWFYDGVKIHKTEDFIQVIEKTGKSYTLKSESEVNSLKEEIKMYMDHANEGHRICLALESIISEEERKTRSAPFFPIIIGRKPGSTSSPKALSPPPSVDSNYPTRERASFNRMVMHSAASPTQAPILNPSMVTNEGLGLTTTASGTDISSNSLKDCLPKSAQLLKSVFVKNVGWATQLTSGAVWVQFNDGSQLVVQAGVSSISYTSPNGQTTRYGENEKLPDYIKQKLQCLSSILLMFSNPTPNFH", "assay": "Plk4 inhibition in vitro", "type": "biochemical", "settings": "read-out: inhibition constant (Ki)"}, "centrosomes [4]": {"test_system": "centrosomes", "assay": "centrosome depletion", "type": "cell-based", "settings": "cellular activity"}, "[5]": {"test_system": "RPE1 cells coexpressing centrin-GFP and H2B-RFP", "assay": "RPE1 lineage analysis by live-cell imaging", "type": "cell-based, human", "settings": "acute treatment", "in_short": "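RPE1 cells coexpressing centrin-GFP and H2B-RFP filmed after inhibitor addition. Both GFP and RFP channels were imaged at first to count centrosomes and follow mother-cell mitosis. Daughter fate was then tracked with RFP only. Arrest was scored as failure to enter mitosis within 48 hours of cell birth, and the percentage arresting per generation was reported; N = 2.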"}, "[6]": {"test_system": "RPE1 cells expressing G95L Plk4", "assay": "RPE1 Plk4 G95L knock-in cells, centrosome number and passaging", "type": "cell-based, human", "settings": "RPE1, both endogenous PLK4 alleles G95L"}, "HeLa cells": {"test_system": "HeLa cells", "assay": "mitotic duration by imaging, HeLa", "type": "cell-based, human", "settings": "centrosome-less HeLa cells"}, "[7]": {"test_system": "HeLa human cervical carcinoma cells", "assay": "centriole/centrosome depletion and washout in HeLa cells", "type": "cell-based", "in_short": "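HeLa cells under continuous treatment scored for foci carrying centriolar and pericentriolar markers at each round of division. Cells were imaged 7 days after inhibitor addition and again 10 days after washout.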"}, "[8]": {"test_system": "NIH/3T3 cells induced to overexpress Plk4-GFP", "assay": "centriole amplification in cells overexpressing wild-type or G95L Plk4-GFP", "type": "cell-based, mouse"}, "NIH/3T3 cells": {"test_system": "NIH/3T3 cells", "assay": "mitotic duration by imaging, NIH/3T3", "type": "cell-based, mouse", "settings": "centrosome-less NIH/3T3 cells"}, "g-H2A.X foci": {"test_system": "g-H2A.X foci", "assay": "g-H2A.X foci in RPE1 nuclei", "type": "cell-based, human", "settings": "RPE1 treated cells", "in_short": "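γ-H2A.X foci, marking double-strand DNA breaks, counted in nuclei of treated RPE1 cells. Values are means ± SD, N = 3.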"}, "[9]": {"test_system": "multiciliated Xenopus epithelial cells", "assay": "centriole number in multiciliated Xenopus epithelial cells", "type": "cell-based"}}}
{"molecule": "CCOc1cc(C(C)(C)C)ccc1C1=N[C@@](C)(c2ccc(Cl)cc2)[C@@](C)(c2ccc(Cl)cc2)N1C(=O)N1CCN(CCCS(C)(=O)=O)CC1", "note": "[R7112, reference compound]", "values": [{"measurement": "proliferation after washout", "setting": "[1]; RPE1, addition day 0, washout day 8", "result": "resumption of proliferation"}, {"measurement": "effect on p53 levels", "setting": "p53", "result": "raised p53 levels"}]}
{"molecule": "COc1ccc2c(c1)[C@]1(C[C@H]1c1ccc3c(/C=C/c4ccc(CN5C[C@@H](C)O[C@@H](C)C5)cc4)n[nH]c3c1)C(=O)N2", "note": "[CFI-400945]", "values": [{"measurement": "effect on centrosome number", "setting": "centrosomes [2]", "result": "induces centrosome amplification"}]}
{"molecule": "COc1c(Nc2cc(C)[nH]n2)nc(Sc2ccc(S(=O)(=O)Cc3cccc([N+](=O)[O-])c3F)cc2F)nc1N1CCCCC1", "note": "[centrinone-B]", "values": [{"measurement": "Ki", "setting": "[3]", "result": 0.6, "unit": "nM"}, {"measurement": "centrosome depletion at (concentration)", "setting": "centrosomes [4]", "result": 500, "unit": "nM"}]}
{"molecule": "COc1c(Nc2cc(C)[nH]n2)nc(Sc2ccc(S(=O)(=O)Cc3cccc([N+](=O)[O-])c3F)cc2F)nc1N1CCOCC1", "note": "[centrinone]", "values": [{"measurement": "fraction of progeny arrested", "setting": "[5]; one-centrosome progeny of pioneer one-centrosome mothers", "result": 25.5, "unit": "%"}, {"measurement": "fraction of progeny arrested", "setting": "[5]; progeny of pioneer zero-centrosome mothers", "result": 70, "unit": "%"}, {"measurement": "fraction of progeny arrested", "setting": "[5]; zero-centrosome progeny of pioneer one-centrosome mothers", "result": 33.0, "unit": "%"}, {"measurement": "centrosome loss or proliferation arrest", "setting": "[6]", "result": "did not lead to centrosome loss or proliferation arrest"}, {"measurement": "increase of mitotic duration", "setting": "HeLa cells", "result": "~1", "unit": "h"}, {"measurement": "effect on cell cycle", "setting": "[1]; RPE1, 12-day passaging assay and flow cytometry", "result": "cell cycle arrest in G1"}, {"measurement": "centrosome depletion at (concentration)", "setting": "centrosomes [4]", "result": 100, "unit": "nM"}, {"measurement": "reversibility of centriole loss", "setting": "[7]; 10 days after washout", "result": "fully reversible"}, {"measurement": "effect on centriolar and pericentriolar material foci", "setting": "[7]; at each round of cell division", "result": "progressive reduction"}, {"measurement": "effect on centriole amplification", "setting": "[8]", "result": "blocked centriole amplification"}, {"measurement": "increase of mitotic duration", "setting": "NIH/3T3 cells", "result": "~20", "unit": "min"}, {"measurement": "g-H2A.X foci abundance", "setting": "g-H2A.X foci", "result": "not more abundant"}, {"measurement": "effect on centriole number", "setting": "[9]", "result": "reduced centriole number"}]}
